Experimental data taken from ChEMBL document CHEMBL1143907, “Synthesis, nicotinic acetylcholine receptor binding, and pharmacological properties of 3'-(substituted phenyl)deschloroepibatidine analogs” (Bioorg Med Chem, 2008).

Key:
[1] = molecular target: Neuronal acetylcholine receptor; alpha4/beta2 (Rattus norvegicus, UniProt P09483+P12390); test: Displacement of [3H]epibatidine from alpha-4-beta-2 nAChR in rat cerebral cortex; type: tissue-based
[2] = molecular target: Neuronal acetylcholine receptor subunit alpha-7 (Rattus norvegicus, UniProt Q05941); test: Displacement of [125I]iodoMLA from alpha-7 nAChR in rat cerebral cortex; type: tissue-based
Neuronal acetylcholine receptor subunit alpha-7, sequence (Q05941 whole entry): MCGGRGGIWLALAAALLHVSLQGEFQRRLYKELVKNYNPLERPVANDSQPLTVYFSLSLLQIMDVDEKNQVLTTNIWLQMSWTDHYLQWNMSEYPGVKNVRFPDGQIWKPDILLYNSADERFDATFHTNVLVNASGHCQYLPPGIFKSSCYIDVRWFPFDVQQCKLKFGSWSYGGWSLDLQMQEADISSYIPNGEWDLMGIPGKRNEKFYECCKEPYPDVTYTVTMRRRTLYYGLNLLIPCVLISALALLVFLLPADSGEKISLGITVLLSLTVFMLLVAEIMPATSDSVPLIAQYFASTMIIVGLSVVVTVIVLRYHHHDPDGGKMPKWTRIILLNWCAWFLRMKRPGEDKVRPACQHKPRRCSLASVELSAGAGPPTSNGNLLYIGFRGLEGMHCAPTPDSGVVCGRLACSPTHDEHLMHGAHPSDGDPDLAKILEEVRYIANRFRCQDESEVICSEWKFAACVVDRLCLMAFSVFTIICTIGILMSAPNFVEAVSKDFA

Mus musculus [3] = test: Antinociceptive activity in acute pain mouse model at 10 mg/kg, sc by tail flick method; type: functional; conditions: route subcutaneous
Outline: (§1)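 Mice, tail-flick assay: heat lamp aimed at the tail, with latency to flick recorded. Each mouse's baseline (2–4 s) was taken before treatment, and test latency was taken after sc dosing. Response was expressed as %MPE = [(test−control)/(maximum latency−control)×100]. ED50 values are reported with confidence limits, or as percent effect at the individual dose.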

Mus musculus [4] = test: Inhibition of nicotine-induced antinociception in sc dosed acute pain mouse model by tail flick method; type: functional
Mus musculus [5] = test: Antinociceptive activity in acute pain mouse model at 10 mg/kg, sc by hot plate method; type: functional; conditions: route subcutaneous
Outline: (§2)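 Mice were placed in a 10-cm glass cylinder on a hot plate held at 55.0 °C. Two control latencies, at least 10 min apart, were taken per mouse (normal 8–12 s). The endpoint was a jump or paw lick, and animals were tested 5 min after sc injection. Response was expressed as %MPE from test, control and maximum latencies. ED50 values are given with confidence limits, or as percent effect at a dose.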

Mus musculus [6] = test: Inhibition of nicotine-induced antinociception in acute pain mouse model at 100 ug/kg, sc by hot plate method; type: functional; parameters: scale not given: the % may be the effect or the level left
Mus musculus [7] = test: […] in mouse assessed as inhibition of nicotin induced hypothermia at 10 mg/kg, sc; type: functional; parameters: scale not given: the % may be the effect or the level left; conditions: route subcutaneous
Mus musculus [8] = test: Effect on rectal temperature in mouse at 1000 […], sc; type: functional; conditions: route subcutaneous
Outline: (§3)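 Rectal temperature was read with a thermistor probe inserted 24 mm, just before and at several times after sc saline or analog. The pre/post difference was calculated per mouse. Laboratory ambient temperature was 21–24 °C.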

Mus musculus [9] = test: Effect on locomotor activity in sc dosed mouse assessed as spontaneous activity; type: functional
Outline: (§4)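 Mice were placed in individual photocell activity cages 5 min after sc saline (0.9%) or analog. Photobeam interruptions (two banks of eight cells) were counted over the next 10 min. Data are the number of interruptions, and ED50 is reported with confidence limits or as percent effect at a dose.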

Mus musculus [10] = test: Inhibition of nicotine-induced antinociception in acute pain mouse model at 10 ug/kg, sc by tail flick method; type: functional; parameters: scale not given: the % may be the effect or the level left
Mus musculus [11] = test: Inhibition of nicotine-induced antinociception in acute pain mouse model at 10 ug/kg, sc by hot plate method; type: functional; parameters: scale not given: the % may be the effect or the level left
[12] = molecular target: Neuronal acetylcholine receptor subunit alpha-7 (Rattus norvegicus) (UniProt Q05941); test: Displacement of [125I]iodoMLA from alpha-7 nAChR in rat cerebral cortex at 50 nM; type: tissue-based
Neuronal acetylcholine receptor subunit alpha-7 (Rattus norvegicus), sequence (Q05941 whole entry): as above

Mus musculus [13] = test: Inhibition of nicotine-induced antinociception in acute pain mouse model at 1000 ug/kg, sc by hot plate method; type: functional; parameters: scale not given: the % may be the effect or the level left
Mus musculus [14] = test: Agonist activity in sc dosed mouse assessed as induction of hypothermia
Mus musculus [15] = test: Effect on rectal temperature in mouse at 10 mg/kg, sc; type: functional; conditions: route subcutaneous; outline: as §3
Mus musculus [16] = test: Inhibition of nicotine-induced antinociception in sc dosed acute pain mouse model by hot plate method; type: functional
Mus musculus [17] = test: Antinociceptive activity in acute pain mouse model at 20 mg/kg, sc by tail flick method; type: functional; conditions: route subcutaneous; outline: as §1
Mus musculus [18] = test: Antinociceptive activity in acute pain mouse model at 20 mg/kg, sc by hot plate method; type: functional; conditions: route subcutaneous; outline: as §2
Mus musculus [19] = test: Effect on rectal temperature in mouse at 2000 […], sc; type: functional; conditions: route subcutaneous; outline: as §3
Mus musculus [20] = test: […] in mouse assessed as inhibition of nicotin induced hypothermia at 20 mg/kg, sc; type: functional; parameters: scale not given: the % may be the effect or the level left; conditions: route subcutaneous
Mus musculus [21] = test: Effect on rectal temperature in mouse at 100 […], sc; type: functional; conditions: route subcutaneous; outline: as §3
Mus musculus [22] = test: Antinociceptive activity in sc dosed acute pain mouse model by tail flick method; type: functional; outline: as §1
Mus musculus [23] = test: Antinociceptive activity in sc dosed in acute pain mouse model by hot plate method; type: functional; outline: as §2
Mus musculus [24] = test: Effect on rectal temperature in mouse at 5000 […], sc; type: functional; conditions: route subcutaneous; outline: as §3
Mus musculus [25] = test: Inhibition of nicotine-induced antinociception in acute pain mouse model at 2000 ug/kg, sc by hot plate method; type: functional; parameters: scale not given: the % may be the effect or the level left
Mus musculus [26] = test: Effect on rectal temperature in mouse at 20 mg/kg, sc; type: functional; conditions: route subcutaneous; outline: as §3
Mus musculus [27] = test: Effect on locomotor activity in mouse assessed as spontaneous activity at 10 mg/kg, sc; type: functional; conditions: route subcutaneous; outline: as §4
Mus musculus [28] = test: Antinociceptive activity in acute pain mouse model at 15 mg/kg, sc by hot plate method; type: functional; conditions: route subcutaneous; outline: as §2
Mus musculus [29] = test: Effect on rectal temperature in mouse at 10000 µg/kg, sc; conditions: route subcutaneous

Neuronal acetylcholine receptor; alpha4/beta2, sequence (P09483 whole entry): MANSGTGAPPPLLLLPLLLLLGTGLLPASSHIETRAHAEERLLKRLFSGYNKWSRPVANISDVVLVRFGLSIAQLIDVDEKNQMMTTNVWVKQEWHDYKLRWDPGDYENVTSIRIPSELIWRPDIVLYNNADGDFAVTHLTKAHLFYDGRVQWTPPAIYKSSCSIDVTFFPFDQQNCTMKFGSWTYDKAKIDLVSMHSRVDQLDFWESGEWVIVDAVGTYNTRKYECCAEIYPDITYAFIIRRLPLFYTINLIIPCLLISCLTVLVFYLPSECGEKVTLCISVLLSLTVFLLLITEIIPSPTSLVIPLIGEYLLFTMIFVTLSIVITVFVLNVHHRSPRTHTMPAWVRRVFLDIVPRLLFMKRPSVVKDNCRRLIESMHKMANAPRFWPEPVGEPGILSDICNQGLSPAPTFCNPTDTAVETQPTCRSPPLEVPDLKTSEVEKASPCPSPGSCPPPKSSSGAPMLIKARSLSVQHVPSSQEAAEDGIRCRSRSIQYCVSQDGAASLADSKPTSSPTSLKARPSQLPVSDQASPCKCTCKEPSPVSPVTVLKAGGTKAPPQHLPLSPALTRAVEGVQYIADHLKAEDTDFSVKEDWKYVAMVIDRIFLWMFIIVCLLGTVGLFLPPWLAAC
Neuronal acetylcholine receptor; alpha4/beta2, sequence (P12390 whole entry): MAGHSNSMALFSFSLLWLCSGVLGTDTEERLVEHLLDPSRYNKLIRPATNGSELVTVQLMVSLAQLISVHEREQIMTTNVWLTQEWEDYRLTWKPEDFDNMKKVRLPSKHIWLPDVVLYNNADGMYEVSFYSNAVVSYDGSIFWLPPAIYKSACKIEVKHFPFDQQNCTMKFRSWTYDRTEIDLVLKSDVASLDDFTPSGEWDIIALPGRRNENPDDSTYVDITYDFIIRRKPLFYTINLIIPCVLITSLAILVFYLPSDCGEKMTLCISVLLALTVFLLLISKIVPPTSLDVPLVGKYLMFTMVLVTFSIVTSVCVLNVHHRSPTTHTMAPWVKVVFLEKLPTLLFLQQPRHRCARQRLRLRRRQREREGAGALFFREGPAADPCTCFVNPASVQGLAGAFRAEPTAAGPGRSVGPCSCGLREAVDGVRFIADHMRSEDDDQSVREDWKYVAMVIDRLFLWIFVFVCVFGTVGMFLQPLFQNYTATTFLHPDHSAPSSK

SMILES | Ki [1] | Ki [2] | Activity (Mus musculus [3]) | AD50 (Mus musculus [4]) | Activity (Mus musculus [5]) | Activity (Mus musculus [8]) | ED50 (Mus musculus [9]) | ED50 (Mus musculus [14]) | AD50 (Mus musculus [16]) | other results
Fc1ccc(-c2cncc(C3CC4CCC3N4)c2)cc1 (configuration not stated) | 0.15 nM | > 2000 nM | 3% | 13 µg/kg | 13% | 0% | 3000 µg/kg | – | – | Activity (Mus musculus [6]): 10%; Activity (Mus musculus [7]): -1.6%
Clc1ccc(-c2cncc(C3CC4CCC3N4)c2)cc1 (configuration not stated) | 0.21 nM | > 2000 nM | 1% | – | 11% | 5% | 10500 µg/kg | – | – | Activity (Mus musculus [10]): 0%; Activity (Mus musculus [11]): 0%; Activity (Mus musculus [7]): 2%
Cl.Cl.c1ccc(-c2cncc(C3CC4CCC3N4)c2)cc1 (racemic) | 0.5 nM | – | 6% | 300 µg/kg | 30% | 0% | 500 µg/kg | 1500 µg/kg | – | Activity [12]: 7%; Activity (Mus musculus [13]): 10%
Cl.Cl.Fc1cccc(-c2cncc(C3CC4CCC3N4)c2)c1 (racemic) | 0.2 nM | > 2000 nM | 2% | 3.1 µg/kg | 8% | – | 5000 µg/kg | – | 3000 µg/kg | Activity (Mus musculus [7]): 0%; Activity (Mus musculus [15]): 0%
Cl.Cl.O=[N+]([O-])c1cccc(-c2cncc(C3CC4CCC3N4)c2)c1 (racemic) | 0.17 nM | > 2000 nM | – | – | – | – | 2500 µg/kg | 37600 µg/kg | – | Activity (Mus musculus [17]): 5%; Activity (Mus musculus [18]): 21%; Activity (Mus musculus [19]): 0%
Cl.Cl.Cl.Clc1cccc(-c2cncc(C3CC4CCC3N4)c2)c1 (racemic) | 0.17 nM | > 2000 nM | – | 0.01 µg/kg | – | 0% | 3800 µg/kg | – | – | Activity (Mus musculus [17]): 1%; Activity (Mus musculus [18]): 10%; Activity (Mus musculus [13]): 0%; Activity (Mus musculus [20]): 0%
Cl.Cl.O=[N+]([O-])c1ccc(-c2cncc(C3CC4CCC3N4)c2)cc1 (racemic) | 0.34 nM | > 2000 nM | 1% | 47 µg/kg | 26% | – | 660 µg/kg | 2900 µg/kg | – | Activity (Mus musculus [6]): 10%; Activity (Mus musculus [21]): 0%
COc1cccc(-c2cncc(C3CC4CCC3N4)c2)c1.Cl.Cl (racemic) | – | > 2000 nM | 1% | – | 20% | – | 2900 µg/kg | – | – | Activity (Mus musculus [10]): 0%; Activity (Mus musculus [11]): 0%; Activity (Mus musculus [7]): 0%; Activity (Mus musculus [15]): 0%
Cl.Fc1ncc(C2CC3CCC2N3)cc1-c1cccc(Cl)c1 (racemic) | 0.073 nM | – | – | 12 µg/kg | 14% | 0% | – | – | 450 µg/kg | –
Cl.Nc1cccc(-c2cncc(C3CC4CCC3N4)c2)c1 (racemic) | 1.16 nM | > 2000 nM | – | – | – | – | 1500 µg/kg | 3800 µg/kg | – | ED50 (Mus musculus [22]): 6 µg/kg; ED50 (Mus musculus [23]): 650 µg/kg
Cl.Nc1ccc(-c2cc(C3CC4CCC3N4)cnc2F)cc1 (racemic) | 0.095 nM | – | – | 5 µg/kg | 10% | – | – | – | 1800 µg/kg | Activity (Mus musculus [24]): 0%
Cl.Fc1ccc(-c2cc(C3CC4CCC3N4)cnc2F)cc1 (racemic) | 0.029 nM | – | – | 0.5 µg/kg | 15% | – | – | – | 230 µg/kg | Activity (Mus musculus [21]): 0%
Cl.Nc1ccc(-c2cncc(C3CC4CCC3N4)c2)cc1 (racemic) | 0.34 nM | > 2000 nM | 6% | 1 µg/kg | 10% | – | – | – | – | Activity (Mus musculus [25]): 45%; Activity (Mus musculus [7]): 0%; Activity (Mus musculus [26]): 0%; Activity (Mus musculus [27]): 15%
COc1cccc(-c2cc(C3CC4CCC3N4)cnc2F)c1.Cl (racemic) | – | – | – | 8 µg/kg | 8% | – | – | – | 2000 µg/kg | –
Cl.Fc1ncc(C2CC3CCC2N3)cc1-c1ccc(Cl)cc1 (racemic) | 0.044 nM | – | – | 0.3 µg/kg | 7% | 0% | – | – | 260 µg/kg | Activity (Mus musculus [27]): 5%
Cl.Fc1ncc(C2CC3CCC2N3)cc1-c1ccccc1 (racemic) | – | > 2000 nM | – | 500 µg/kg | – | – | – | – | 1200 µg/kg | Activity (Mus musculus [28]): 4%
Cl.O=[N+]([O-])c1ccc(-c2cc(C3CC4CCC3N4)cnc2F)cc1 (racemic) | 0.009 nM | – | – | 3 µg/kg | 10% | 0% | – | 3500 µg/kg | 120 µg/kg | –
Cl.Fc1cccc(-c2cc(C3CC4CCC3N4)cnc2F)c1 (racemic) | 0.087 nM | – | – | 5 µg/kg | – | 0% | – | – | – | Activity (Mus musculus [13]): 2%
Cl.Nc1cccc(-c2cc(C3CC4CCC3N4)cnc2F)c1 (racemic) | – | – | – | 9 µg/kg | 4% | – | – | – | 820 µg/kg | Activity (Mus musculus [24]): 5%
Clc1ccc(C2CC3CCC2N3)cn1 (racemic) [EPIBATIDINE] | – | – | – | – | – | – | 1 µg/kg | 4 µg/kg | – | ED50 (Mus musculus [22]): 6 µg/kg; ED50 (Mus musculus [23]): 4 µg/kg
c1cncc(C2CC3CCC2N3)c1 (configuration not stated) [DESCHLOROEPIBATIDINE] | – | – | – | – | – | – | – | – | – | ED50 (Mus musculus [22]): 2 µg/kg
CN1CCC[C@@H]1c1cccnc1 [R-NICOTINE] | – | – | – | – | – | – | 500 µg/kg | 1000 µg/kg | – | ED50 (Mus musculus [22]): 1300 µg/kg; ED50 (Mus musculus [23]): 650 µg/kg
c1cnc2cc3c(cc2n1)[C@@H]1CNC[C@H]3C1 [VARENICLINE] | – | – | 11% | 0.2 µg/kg | 10% | – | 2100 µg/kg | 2800 µg/kg | 470 µg/kg | Activity (Mus musculus [29]): 0%
